Values after ≈ are worked out from the molar mass of the structure shown.
Key:
Aspergillus niger = assay: Antifungal activity against Aspergillus niger ATCC 1094 after 72 hrs by broth microdilution assay; format: functional; settings: ATCC 1094, 72 h
Summary of the method: (§1)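 Compounds dissolved in DMSO, diluted in sterile distilled water from 4 to 0.0039 mg/mL. Molds grown on PDA at 25 °C for 5 days, suspended in double-strength PDB at 10⁵ spores/mL. Incubated at 25 °C for 72 h; mycelial growth read under stereo microscope. MIC = lowest concentration inhibiting visible growth. Ketoconazole reference.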

Salmonella typhimurium [1] = assay: Mutagenicity in Salmonella typhimurium TA98 at 5 mg/ml after 48 hrs by AMES MPF assay in presence of Sprague-Dawley rat liver microsomal S9 fraction relative to baseline; format: toxicity, organism-based; settings: salmonella enterica subsp. enterica serovar typhimurium
Summary of the method: (§2)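 Ames MPF fluctuation test with TA98/TA100. Overnight cultures (37 °C, 14–16 h) mixed with exposure medium; ±Aroclor-1254-induced rat liver S9 (final 4.5% v/v). Compounds in DMSO, 0.156–5 mg/mL. 90 min exposure at 37 °C, then indicator medium; 48 wells per concentration, 48 h at 37 °C, in triplicate. Yellow wells counted; fold induction over baseline (mean + 1 SD of zero-dose control).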

Candida parapsilosis = assay: Antifungal activity against Candida parapsilosis NRLL Y 12696 after 48 hrs by broth microdilution assay; format: functional; settings: Lodderomyces parapsilosis, NRLL Y 12696, 48 h
Summary of the method: (§3)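 Broth microdilution of DMSO stocks serially diluted in sterile water (4 to 0.0039 mg/mL). Yeasts grown on SDA at 37 °C for 24 h, suspended in double-strength PDB at 10⁵ spores/mL. Incubated at 37 °C for 48 h, then sprayed with 0.5% aqueous TTC. MIC = lowest concentration inhibiting visible growth. Ketoconazole reference.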

Salmonella typhimurium [2] = assay: Mutagenicity in Salmonella typhimurium TA100 at 0.3125 mg/ml after 48 hrs by AMES MPF assay in presence of Sprague-Dawley rat liver microsomal S9 fraction relative to baseline; format: toxicity, organism-based; settings: salmonella enterica subsp. enterica serovar typhimurium; summary of the method: as §2
Salmonella typhimurium [3] = assay: Mutagenicity in Salmonella typhimurium TA100 at 0.625 mg/ml after 48 hrs by AMES MPF assay in presence of Sprague-Dawley rat liver microsomal S9 fraction relative to baseline; format: toxicity, organism-based; settings: salmonella enterica subsp. enterica serovar typhimurium; summary of the method: as §2
Salmonella typhimurium [4] = assay: Mutagenicity in Salmonella typhimurium TA100 at 0.625 mg/ml after 48 hrs by AMES MPF assay in absence of Sprague-Dawley rat liver microsomal S9 fraction relative to baseline; format: toxicity, organism-based; settings: salmonella enterica subsp. enterica serovar typhimurium; summary of the method: as §2
Salmonella typhimurium [5] = assay: Mutagenicity in Salmonella typhimurium TA98 at 0.625 mg/ml after 48 hrs by AMES MPF assay in absence of Sprague-Dawley rat liver microsomal S9 fraction relative to baseline; format: toxicity, organism-based; settings: salmonella enterica subsp. enterica serovar typhimurium; summary of the method: as §2
Salmonella typhimurium [6] = assay: Mutagenicity in Salmonella typhimurium TA100 at 0.3125 mg/ml after 48 hrs by AMES MPF assay in absence of Sprague-Dawley rat liver microsomal S9 fraction relative to baseline; format: toxicity, organism-based; settings: salmonella enterica subsp. enterica serovar typhimurium; summary of the method: as §2
Salmonella typhimurium [7] = assay: Mutagenicity in Salmonella typhimurium TA98 at 1.25 mg/ml after 48 hrs by AMES MPF assay in absence of Sprague-Dawley rat liver microsomal S9 fraction relative to baseline; format: toxicity, organism-based; settings: salmonella enterica subsp. enterica serovar typhimurium; summary of the method: as §2
Salmonella typhimurium [8] = assay: Mutagenicity in Salmonella typhimurium TA98 at 2.5 mg/ml after 48 hrs by AMES MPF assay in presence of Sprague-Dawley rat liver microsomal S9 fraction relative to baseline; format: toxicity, organism-based; settings: salmonella enterica subsp. enterica serovar typhimurium; summary of the method: as §2
Salmonella typhimurium [9] = assay: Mutagenicity in Salmonella typhimurium TA98 at 1.25 mg/ml after 48 hrs by AMES MPF assay in presence of Sprague-Dawley rat liver microsomal S9 fraction relative to baseline; format: toxicity, organism-based; settings: salmonella enterica subsp. enterica serovar typhimurium; summary of the method: as §2
Fusarium solani = assay: Antifungal activity against Fusarium solani NRRL 13414 after 72 hrs by broth microdilution assay; format: functional; settings: NRRL 13414, 72 h; summary of the method: as §1
Salmonella typhimurium [10] = assay: Mutagenicity in Salmonella typhimurium TA100 at 2.5 mg/ml after 48 hrs by AMES MPF assay in absence of Sprague-Dawley rat liver microsomal S9 fraction relative to baseline; format: toxicity, organism-based; settings: salmonella enterica subsp. enterica serovar typhimurium; summary of the method: as §2
Salmonella typhimurium [11] = assay: Mutagenicity in Salmonella typhimurium TA100 at 2.5 mg/ml after 48 hrs by AMES MPF assay in presence of Sprague-Dawley rat liver microsomal S9 fraction relative to baseline; format: toxicity, organism-based; settings: salmonella enterica subsp. enterica serovar typhimurium; summary of the method: as §2
Salmonella typhimurium [12] = assay: Mutagenicity in Salmonella typhimurium TA98 at 0.156 mg/ml after 48 hrs by AMES MPF assay in absence of Sprague-Dawley rat liver microsomal S9 fraction relative to baseline; format: toxicity, organism-based; settings: salmonella enterica subsp. enterica serovar typhimurium; summary of the method: as §2
A549 = assay: Antiproliferative activity against human A549 cells after 24 hrs by XTT assay; format: functional, cell-based; settings: A549, 24 h
Summary of the method: (§4)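 A549 cells in RPMI and NIH/3T3 cells in DMEM, each with fetal calf serum, antibiotics and 7.5% NaHCO₃, at 37 °C, 5% CO₂. Seeded at 20,000 cells/well, 24 h, then compounds added in medium at 500–3.9 doses (final DMSO <0.1%) for 24 h. XTT read after 3 h at 480 nm (ref 680 nm). IC₅₀ by non-linear regression; triplicates; cisplatin control.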

Pichia kudriavzevii = assay: Antifungal activity against Candida krusei NRLL Y 7179 after 48 hrs by broth microdilution assay; format: functional; settings: NRLL Y 7179, 48 h; summary of the method: as §3
Nakaseomyces glabratus = assay: Antifungal activity against Candida glabrata clinical isolate after 48 hrs by broth microdilution assay; format: functional; summary of the method: as §3
Aspergillus flavus = assay: Antifungal activity against Aspergillus flavus NRRL 980 after 72 hrs by broth microdilution assay; format: functional; settings: NRRL 980, 72 h; summary of the method: as §1
Salmonella typhimurium [13] = assay: Mutagenicity in Salmonella typhimurium TA98 at 2.5 mg/ml after 48 hrs by AMES MPF assay in absence of Sprague-Dawley rat liver microsomal S9 fraction relative to baseline; format: toxicity, organism-based; settings: salmonella enterica subsp. enterica serovar typhimurium; summary of the method: as §2
Candida tropicalis = assay: Antifungal activity against Candida tropicalis NRLL Y 12968 after 48 hrs by broth microdilution assay; format: functional; settings: NRLL Y 12968, 48 h; summary of the method: as §3
Aspergillus parasiticus = assay: Antifungal activity against Aspergillus parasiticus NRRL 465 after 72 hrs by broth microdilution assay; format: functional; settings: NRRL 465, 72 h; summary of the method: as §1
Salmonella typhimurium [14] = assay: Mutagenicity in Salmonella typhimurium TA100 at 5 mg/ml after 48 hrs by AMES MPF assay in presence of Sprague-Dawley rat liver microsomal S9 fraction relative to baseline; format: toxicity, organism-based; settings: salmonella enterica subsp. enterica serovar typhimurium; summary of the method: as §2
Salmonella typhimurium [15] = assay: Mutagenicity in Salmonella typhimurium TA98 at 0.3125 mg/ml after 48 hrs by AMES MPF assay in absence of Sprague-Dawley rat liver microsomal S9 fraction relative to baseline; format: toxicity, organism-based; settings: salmonella enterica subsp. enterica serovar typhimurium; summary of the method: as §2
Salmonella typhimurium [16] = assay: Mutagenicity in Salmonella typhimurium TA98 at 0.3125 mg/ml after 48 hrs by AMES MPF assay in presence of Sprague-Dawley rat liver microsomal S9 fraction relative to baseline; format: toxicity, organism-based; settings: salmonella enterica subsp. enterica serovar typhimurium; summary of the method: as §2
Salmonella typhimurium [17] = assay: Mutagenicity in Salmonella typhimurium TA100 at 0.156 mg/ml after 48 hrs by AMES MPF assay in absence of Sprague-Dawley rat liver microsomal S9 fraction relative to baseline; format: toxicity, organism-based; settings: salmonella enterica subsp. enterica serovar typhimurium; summary of the method: as §2
Salmonella typhimurium [18] = assay: Mutagenicity in Salmonella typhimurium TA100 at 0.156 mg/ml after 48 hrs by AMES MPF assay in presence of Sprague-Dawley rat liver microsomal S9 fraction relative to baseline; format: toxicity, organism-based; settings: salmonella enterica subsp. enterica serovar typhimurium; summary of the method: as §2
Salmonella typhimurium [19] = assay: Mutagenicity in Salmonella typhimurium TA100 at 1.25 mg/ml after 48 hrs by AMES MPF assay in absence of Sprague-Dawley rat liver microsomal S9 fraction relative to baseline; format: toxicity, organism-based; settings: salmonella enterica subsp. enterica serovar typhimurium; summary of the method: as §2
Candida albicans = assay: Antifungal activity against Candida albicans ATCC 90028 after 48 hrs by broth microdilution assay; format: functional; settings: ATCC 90028, 48 h; summary of the method: as §3
Salmonella typhimurium [20] = assay: Mutagenicity in Salmonella typhimurium TA98 at 0.156 mg/ml after 48 hrs by AMES MPF assay in presence of Sprague-Dawley rat liver microsomal S9 fraction relative to baseline; format: toxicity, organism-based; settings: salmonella enterica subsp. enterica serovar typhimurium; summary of the method: as §2
[Candida] zeylanoides = Antifungal activity against Candida zeylanoides NRLL Y 1774 after 48 hrs by broth microdilution assay; format: functional; settings: Dujonia zeylanoides, NRLL Y 1774, 48 h; summary of the method: as §3
[21] = Cytotoxicity against mouse NIH/3T3 cells after 24 hrs by XTT assay; format: cell-based; settings: NIH3T3, 24 h; summary of the method: as §4
Salmonella typhimurium [22] = assay: Mutagenicity in Salmonella typhimurium TA100 at 5 mg/ml after 48 hrs by AMES MPF assay in absence of Sprague-Dawley rat liver microsomal S9 fraction relative to baseline; format: toxicity, organism-based; settings: salmonella enterica subsp. enterica serovar typhimurium; summary of the method: as §2
Salmonella typhimurium [23] = assay: Mutagenicity in Salmonella typhimurium TA98 at 0.625 mg/ml after 48 hrs by AMES MPF assay in presence of Sprague-Dawley rat liver microsomal S9 fraction relative to baseline; format: toxicity, organism-based; settings: salmonella enterica subsp. enterica serovar typhimurium; summary of the method: as §2
Salmonella typhimurium [24] = assay: Mutagenicity in Salmonella typhimurium TA98 at 5 mg/ml after 48 hrs by AMES MPF assay in absence of Sprague-Dawley rat liver microsomal S9 fraction relative to baseline; format: toxicity, organism-based; settings: salmonella enterica subsp. enterica serovar typhimurium; summary of the method: as §2
Salmonella typhimurium [25] = assay: Mutagenicity in Salmonella typhimurium TA100 at 1.25 mg/ml after 48 hrs by AMES MPF assay in presence of Sprague-Dawley rat liver microsomal S9 fraction relative to baseline; format: toxicity, organism-based; settings: salmonella enterica subsp. enterica serovar typhimurium; summary of the method: as §2

**Q.** What does the source list for `Fc1ccc(C2CC(c3ccc(Cl)s3)=NN2c2nc(-c3ccc(Br)cc3)cs2)cc1` (stereo unspecified)?
**A.** MIC (Aspergillus niger): 250 µg/mL (≈ 482 µM); fold change (FC) (Salmonella typhimurium [1]): 0.81; MIC (Candida parapsilosis): 250 µg/mL (≈ 482 µM); fold change (FC) (Salmonella typhimurium [2]): 3.92; fold change (FC) (Salmonella typhimurium [3]): 3.92; fold change (FC) (Salmonella typhimurium [4]): 0.33; fold change (FC) (Salmonella typhimurium [5]): 0; fold change (FC) (Salmonella typhimurium [6]): 1; fold change (FC) (Salmonella typhimurium [7]): 0; fold change (FC) (Salmonella typhimurium [8]): 0.68; fold change (FC) (Salmonella typhimurium [9]): 0.81; MIC (Fusarium solani): 250 µg/mL (≈ 482 µM); fold change (FC) (Salmonella typhimurium [10]): 0.33; fold change (FC) (Salmonella typhimurium [11]): 3.92; fold change (FC) (Salmonella typhimurium [12]): 0; IC50 (A549): 62.5 µg/mL (≈ 120 µM); MIC (Pichia kudriavzevii): 250 µg/mL (≈ 482 µM); MIC (Nakaseomyces glabratus): 125 µg/mL (≈ 241 µM); MIC (Aspergillus flavus): 125 µg/mL (≈ 241 µM); fold change (FC) (Salmonella typhimurium [13]): 0; MIC (Candida tropicalis): 250 µg/mL (≈ 482 µM); MIC (Aspergillus parasiticus): 250 µg/mL (≈ 482 µM); fold change (FC) (Salmonella typhimurium [14]): 2.54; fold change (FC) (Salmonella typhimurium [15]): 0.32; fold change (FC) (Salmonella typhimurium [16]): 0.81; fold change (FC) (Salmonella typhimurium [17]): 1; fold change (FC) (Salmonella typhimurium [18]): 2.77; fold change (FC) (Salmonella typhimurium [19]): 0; MIC (Candida albicans): 250 µg/mL (≈ 482 µM); fold change (FC) (Salmonella typhimurium [20]): 0.68; MIC ([Candida] zeylanoides): 250 µg/mL (≈ 482 µM); IC50 [21]: > 500 µg/mL; fold change (FC) (Salmonella typhimurium [22]): 2; fold change (FC) (Salmonella typhimurium [23]): 0.95; fold change (FC) (Salmonella typhimurium [24]): 0; fold change (FC) (Salmonella typhimurium [25]): 5.08

From ChEMBL document CHEMBL3407339, “A novel series of thiazolyl-pyrazoline derivatives: synthesis and evaluation of antifungal activity, cytotoxicity and genotoxicity” (Eur J Med Chem, 2015)
